Compound activity deposited in PubChem by several laboratories.
This is a sample that favours compounds with a hit; in the whole collection about 5.1% have one here.
APP 5'UTR act – activates APP 5'UTR luciferase reporter | actives 1% (n = 190,000) | activation, % at 2 µM | SH-SY5Y APP 5'UTR luciferase reporter, luminescence; zero percent = DMSO vehicle wells;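 active means activation above a set limit, based on mean plus 3 SD of controls, cut at about 140% in these data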
STAT1 blocker – inhibitors of IFN-gamma induced STAT1 signaling. NIH 3T3 STAT1-luciferase reporter, luminescence. inhibition, % at 5.5 µM. actives 0.35% (n = 200,000). AID 920;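 active means inhibition above a set limit, the mean inhibition across all tested compounds plus 3 SD, cut at about 34% in these data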;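 further: 0% = IFN-gamma with DMSO and 100% = IFN-gamma with 300 µM nifuroxazide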
STAT3 inh – inhibitors of IL-6 induced STAT3 signaling. inhibition, % at 5.5 µM. U3A cells, IL-6 STAT3-luciferase reporter, luminescence; host cell line lacks STAT1. actives 0.89% (n = 190,000);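 active means inhibition above the mean inhibition across all screened compounds plus 3 SD, cut at about 44% in these data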;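 further: 0% = DMSO only wells and 100% = 100 µM nifuroxazide control wells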
STAT3 activator – increases IL-6 driven STAT3 reporter signal. AID 871. actives 0.91% (n = 190,000). U3A cells, IL-6 STAT3-luciferase reporter, luminescence; 100% = signal with IL-6 EC80 alone. activation (% of control), % at 5.6 µM;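 active means activation above the screen-wide mean of compound activation plus 3 SD, cut at about 130% in these data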;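 further: 0% = background luminescence of wells with medium and substrate only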
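Assay system – human STAT1-deficient U3A cells with stable STAT3-luciferase reporter · Also added – IL-6 (33 ng/mL) · Schedule – compound 1 h, then IL-6 6 h at 37 °C · Technique – reporter luminescence signal · Evaluation – % activation versus median of IL-6-stimulated wells · Benchmarks – IL-6-only wells as 100% reference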
NF-kB neuron act – compounds increasing NF-kB expression in human neuronal cells. actives 1.6% (n = 190,000). fold change at 12.5 µM. NF-kB reporter expression; hits give high values; in the data active means fold change above about 3.3
STAT1 activator – activators of IFN-gamma induced STAT1 signaling; NIH 3T3 STAT1-luciferase reporter, luminescence; 100% = IFN-gamma alone, no compound; AID 932; activation (% of control), % at 5.5 µM; actives 2.6% (n = 200,000);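 active means activation above the screen-wide mean activation plus 3 SD, cut at about 130% in these data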;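 further: raw ratio to IFN-gamma control signal so 100% means no change and 0% no light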
Active calls of the source: *; nt = no result shown.

SMILES	APP 5'UTR act	STAT1 blocker	STAT3 inh	STAT3 activator	NF-kB neuron act	STAT1 activator
COc1ccc(CSc2nc3ccccc3[nH]2)cc1	150*	-9	37	74	5.7*	108
COC(=O)c1ccc(NC(=O)Cn2nnc3ccccc32)cc1	63	-37	2	103	2.5	134*
OCCN1CCN(c2nc(-c3ccccc3)nc3c2oc2ccccc23)CC1	-10	-2	17	92	0.41	102
CC(C)C(NC(=O)C(NC(=O)C1OC2OC(C)(C)OC2C2OC(C)(C)OC12)C(C)C)C(=O)O (centres undefined)	-10	-1	6	101	1.1	99
CCN(CC)Cc1c(NC(=O)c2ccccc2)sc(C)c1C	-1	-38	-24	123	1.1	134*
O=C(COC(=O)c1ccc(F)cc1F)Nc1ccc2[nH]c(=O)[nH]c2c1	-7	-2	12	95	1.1	101
O=S(=O)(c1ccccc1)c1cnc(-c2ccccc2)nc1N1CCCC1	-13	-51	22	90	1.6	146*
COc1ccccc1/C=C/C(=O)Nc1cccc(C(C)=O)c1	26	-11	9	96	1	109
Cc1ccccc1NC(=S)NNC(=O)c1csc2c1CCC(C)C2 (centres undefined)	180*	8	30	78	0.46	93
COc1ccc(CCNC(=O)c2cc(-c3ccccc3OC)on2)cc1OC	-6	-3	27	85	1.1	103
CN(C)c1ccc(C(=O)/C=C/c2ccccc2)cc1	140*	-41	13	93	4.9*	138*
CC[n+]1c(/C=C2\C=C(C)CC(C)(C)C2)sc2ccccc21	-11	26	50*	60	1.4	77
Cc1cc(N=Cc2c(O)ccc3ccccc23)no1	-9	10	-34	135*	0.98	91
CCCCCCc1ccc(-c2ncc(N)cn2)cc1	70	-42	3	100	4.4*	139*
Cc1ccc(C(=O)c2cc([N+](=O)[O-])ccc2N2CCOCC2)cc1	-93	3	5	95	2.1	97
COc1ccc(-c2noc(CCc3ccccc3)n2)cc1	40	-40	8	97	1.6	134*
Brc1ccc(-c2ccc(/C=N/Nc3nc4ccccc4[nH]3)o2)cc1	85	-42	-12	112	1.7	138*
COc1ccc(CN2CCCC2C(=O)Nc2ccc(OC)c(OC)c2)cc1OC (centres undefined)	10	0	10	98	0.89	100
CCc1n[nH]c(=S)n1/N=C/c1cc(Br)c(OC)cc1OC	20	-1	-7	106	0.95	101
CC(=O)c1cccc(NC(=O)c2ccc(-c3ccccc3[N+](=O)[O-])o2)c1	121	-16	-14	109	4*	114
O=C(Nc1nnc(-c2ccccc2Cl)o1)c1ccco1	20	1	12	93	1.2	99
COc1ccc(N=C2C(=Nc3ccc(OC)cc3)N(c3ccc(OC)cc3)C(=S)N2C(=O)c2ccc(OC)cc2)cc1	0	-8	4	99	1.1	107
O=C(c1ccc(Br)o1)N1CCc2ccccc21	119	-53	8	97	4.3*	148*
O=C(CN1CCSCC1)c1c[nH]c2ccccc12	2	14	-21	125	0.98	87
COc1ccc(C(=O)NNC(=O)c2cccc(F)c2)cc1	4	-23	-8	108	1.2	120
S=C(c1ccc(-c2ccccc2Cl)o1)N1CCCCC1	88	-45	1	98	0.95	141*
O=C(Nc1cccc([N+](=O)[O-])c1)c1[nH]ncc1Cl	112	-38	16	89	2.6	134*
COc1ccc(-c2noc(-c3ccc(Cl)cc3[N+](=O)[O-])n2)cc1OC	42	-3	4	95	1.9	103
Cc1ccc(C(=O)/C=C/Nc2ccccn2)cc1	115	84*	109*	12	nt	24
